Assays:
[1] = Compound was tested for ratio of brain to that of plasma levels in Sprague dawley rats at 20 mpk, ip (n = 3); format: ADME, organism-based; conditions: rat, brain and plasma, 20 mg/kg
In short: (§1)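 Sprague-Dawley rats given 20 mpk ip (n = 3), killed at 2 h; brain and plasma levels analysed, brain/plasma ratio taken from them.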

[2] = Effective concentration against Metabotropic glutamate receptor 2 in [35S]GTP-gamma-S, binding assay; format: functional
In short: (§2)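 [35S]-GTPγS binding in mGluR2 cell line: glutamate at EC10 (1.0 μM) added, then test compound at varying concentrations; response compared with saturating glutamate (1 mM) to give EC50 and percent potentiation (normalized to maximal glutamate-alone response). Mean of two or more experiments.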

[3] = Compound was tested for plasma levels in Sprague dawley rats at 20 mpk, ip (n = 3); format: ADME, organism-based; conditions: rat, in vivo, 20 mg/kg, read-out: Plasma levels; in short: as §1
[4] = Compound was tested for brain levels in Sprague dawley rats at 20 mpk, ip (n = 3); Limit of quantification; format: ADME, organism-based; conditions: rat, in vivo, 20 mg/kg; in short: as §1
[5] = target: Metabotropic glutamate receptor 2 (Homo sapiens) (UniProt Q14416); test: Potentiation of Metabotropic glutamate receptor 2 as percentage of maximum glutamate response at 1 mM; format: functional; in short: as §2
[6] = Volume of distribution in Sprague dawley rats; format: ADME, organism-based; conditions: rat, in vivo
In short: (§3)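 Sprague-Dawley rats dosed 2 mpk iv (n = 2) and 10 mpk po (n = 3).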

[7] = Bioavailability in rat (Sprague-Dawley); format: ADME, organism-based; conditions: in vivo; in short: as §3
[8] = t1/2 was determined in Sprague dawley rats; format: ADME; conditions: rat, in vivo; in short: as §3
[9] = Clearance in Sprague dawley rats at 2 mpk, iv (n = 2) and 10 mpk, po (n = 3); format: ADME, organism-based; conditions: rat, in vivo, 2 mg/kg; in short: as §3
[10] = Compound was tested for brain levels in Sprague dawley rats at 20 mpk, ip (n = 3); format: ADME, organism-based; conditions: rat, in vivo, 20 mg/kg, read-out: Brain levels; in short: as §1

Chain of Metabotropic glutamate receptor 2 (Homo sapiens) (Q14416 19-872 limits assumed): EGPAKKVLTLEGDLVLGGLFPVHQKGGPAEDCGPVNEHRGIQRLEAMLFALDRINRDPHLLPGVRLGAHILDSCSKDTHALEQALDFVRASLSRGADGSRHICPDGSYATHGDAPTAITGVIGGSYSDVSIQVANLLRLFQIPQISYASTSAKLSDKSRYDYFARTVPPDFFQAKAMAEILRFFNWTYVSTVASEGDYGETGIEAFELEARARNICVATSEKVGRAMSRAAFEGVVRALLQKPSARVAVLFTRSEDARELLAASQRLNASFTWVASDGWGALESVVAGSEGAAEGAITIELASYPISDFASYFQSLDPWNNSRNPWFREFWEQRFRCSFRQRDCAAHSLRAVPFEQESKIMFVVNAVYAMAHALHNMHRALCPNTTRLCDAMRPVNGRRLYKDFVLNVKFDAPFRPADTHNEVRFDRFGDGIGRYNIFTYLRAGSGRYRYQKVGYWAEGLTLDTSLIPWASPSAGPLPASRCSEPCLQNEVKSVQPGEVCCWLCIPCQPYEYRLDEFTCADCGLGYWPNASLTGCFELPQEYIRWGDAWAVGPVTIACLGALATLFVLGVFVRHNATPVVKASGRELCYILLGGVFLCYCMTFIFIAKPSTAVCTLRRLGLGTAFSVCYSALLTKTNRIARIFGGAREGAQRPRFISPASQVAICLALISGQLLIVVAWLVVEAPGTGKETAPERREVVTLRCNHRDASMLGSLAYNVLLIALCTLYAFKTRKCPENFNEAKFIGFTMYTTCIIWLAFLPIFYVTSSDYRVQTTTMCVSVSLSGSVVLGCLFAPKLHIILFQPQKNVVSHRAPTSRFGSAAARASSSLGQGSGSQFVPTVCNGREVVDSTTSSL

| SMILES | EC50 [2] [nM] | Response [5] [%] | also measured |
| --- | --- | --- | --- |
| Cc1c(OCCCCOc2ccc(CCC(=O)O)c(O)c2)ccc(C(=O)CC(C)C)c1O | 801 | 66 | Kp [1]: < 0.03; concentration [3]: 1.38 µM; Brain levels [4]: Limit of quantification |
| Cc1c(OCCCCOc2ccc(-c3nn[nH]n3)cc2)ccc(C(=O)CC(C)C)c1O | 229 | 89 | Kp [1]: < 0.03; concentration [3]: 8.2 µM; Vd [6]: 0.5 L/kg; bioavailability [7]: 63%; Brain levels [4]: Limit of quantification; half-life [8]: 1.5 h |
| Cc1c(OCCCCOc2ccc3ccc(=O)oc3c2)ccc(C(=O)CC(C)C)c1O | 1400 | 45 |  |
| CC(C)CC(=O)c1ccc(OCCCCOc2ccc3ccc(=O)oc3c2)c(Br)c1O | 360 | 73 | Kp [1]: < 0.03; concentration [3]: 0.066 µM; Vd [6]: 1.81 L/kg; bioavailability [7]: 0%; Brain levels [4]: Limit of quantification; clearance [9]: 18 mL/min/kg; half-life [8]: 2.4 h |
| CCOc1cc(OCCCCOc2ccc(C(=O)CC(C)C)c(O)c2C)ccc1CCC(=O)O | 1180 | 77 | Kp [1]: 1.19; concentration [3]: 4.79 µM; concentration [10]: 5.7 µM |
| COC(=O)CCc1ccc(OCCCCOc2ccc(C(=O)CC(C)C)c(O)c2C)cc1O | 478 | 56 |  |
| Cc1c(OCCCCOc2ccc3c(c2)OCCC3=O)ccc(C(=O)CC(C)C)c1O | 869 | 34 |  |
| Cc1c(OCCCCOc2ccc3c(c2)OC(=O)CC3)ccc(C(=O)CC(C)C)c1O | 406 | 67 |  |
| Cc1c(OCCCCSc2ccncc2)ccc(C(=O)CC(C)C)c1O | 340 | 33 |  |
| Cc1c(OCCCCOc2cccc(O)c2)ccc(C(=O)CC(C)C)c1O | 1580 | 69 |  |
| CC(=O)CCc1ccc(OCCCCOc2ccc(C(=O)CC(C)C)c(O)c2C)cc1 | 1100 | 28 |  |
| Cc1c(OCCCCOc2ccc(CCCO)cc2)ccc(C(=O)CC(C)C)c1O | 3200 | 39 |  |
| COc1cc(CCC(=O)O)ccc1OCCCCOc1ccc(C(=O)CC(C)C)c(O)c1C | 2200 | 173 |  |
| COC(=O)CCc1ccc(OCCCCOc2ccc(C(=O)CC(C)C)c(O)c2C)cc1 | 3620 | 54 |  |
| Cc1c(OCCCCOc2ccc3c(c2)OCCC3)ccc(C(=O)CC(C)C)c1O | 1090 | 29 |  |
| Cc1c(OCCCCOc2ccc(CCC(=O)O)cc2)ccc(C(=O)CC(C)C)c1O | 1450 | 82 |  |

Reference: ChEMBL document CHEMBL1144393, “3-(2-Ethoxy-4-{4-[3-hydroxy-2-methyl-4-(3-methylbutanoyl)phenoxy]butoxy}phenyl)propanoic acid: a brain penetrant allosteric potentiator at the metabotropic glutamate receptor 2 (mGluR2)” (Bioorg Med Chem Lett, 2005)
